Results as given in ChEMBL document CHEMBL1137740, “Design, cytotoxic and fluorescent properties of novel N-phosphorylalkyl substituted E,E-3,5-bis(arylidene)piperid-4-ones” (Eur J Med Chem, 2009).

Columns and labels:
PC-3 [1] = assay: Cytotoxicity against human PC3 cells after 72 hrs by MTT assay; type: functional, cell-based; conditions: PC-3, 72 h
How it was run: (§1)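 Cells grown in RPMI-1640 with 10% FBS, 2 mM L-glutamine and gentamicin. Seeded at 1×10^4 cells/well and allowed to attach overnight at 37 °C, 5% CO2. Compounds dissolved in DMSO and diluted into FBS-free medium, tested at 5×10^-5, 10^-5, 10^-6 and 10^-7 M. After 72 h, MTT added for 3 h at 37 °C. Formazan dissolved in DMSO and OD read at 590 nm. Viability expressed versus untreated controls, triplicates. IC50 determined graphically; melphalan as positive control.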

[2] = Cytotoxicity against human Caov3 cells after 72 hrs by MTT assay; type: functional, cell-based; conditions: Caov-3, 72 h; how it was run: as §1
A549 [3] = assay: Cytotoxicity against human A549 cells after 72 hrs by MTT assay; type: functional, cell-based; conditions: A549, 72 h; how it was run: as §1
SK-OV-3 [4] = assay: Cytotoxicity against human Scov3 cells after 72 hrs by MTT assay; type: functional, cell-based; conditions: SK-OV-3, 72 h; how it was run: as §1
[5] = Cytotoxicity against human Caov3 cells at 50 uM after 72 hrs by MTT assay; type: functional; conditions: Caov-3, 72 h
SK-OV-3 [6] = assay: Cytotoxicity against human Scov3 cells at 50 uM after 72 hrs by MTT assay; type: functional; conditions: SK-OV-3, 72 h
A549 [7] = assay: Cytotoxicity against human A549 cells at 50 uM after 72 hrs by MTT assay; type: functional; conditions: A549, 72 h
PC-3 [8] = assay: Cytotoxicity against human PC3 cells at 50 uM after 72 hrs by MTT assay; type: functional; conditions: PC-3, 72 h

SMILES | IC50 (PC-3 [1]) | IC50 [2] | IC50 (A549 [3]) | IC50 (SK-OV-3 [4]) | inhibition at 50 µM [5] | inhibition at 50 µM (SK-OV-3 [6]) | inhibition at 50 µM (A549 [7]) | inhibition at 50 µM (PC-3 [8])
O=C1/C(=C/c2ccc([N+](=O)[O-])cc2)CNC/C1=C\c1ccc([N+](=O)[O-])cc1 | 1540 nM | 1.03 µM | 400 nM | 2500 nM | – | – | – | –
O=C1/C(=C/c2ccc(F)cc2)CNC/C1=C\c1ccc(F)cc1 | 6000 nM | – | 800 nM | 6500 nM | < 50% | – | – | –
CN(C)c1ccc(/C=C2\CNC/C(=C\c3ccc(N(C)C)cc3)C2=O)cc1 | 15000 nM | – | 1400 nM | 14000 nM | < 50% | – | – | –
CCOP(=O)(CCCN1C/C(=C\c2ccc(N(C)C)cc2)C(=O)/C(=C/c2ccc(N(C)C)cc2)C1)OCC | – | – | – | – | < 50% | < 50% | < 50% | < 50%
CCOP(=O)(CCCCN1C/C(=C\c2ccc(N(C)C)cc2)C(=O)/C(=C/c2ccc(N(C)C)cc2)C1)OCC | – | – | – | – | < 50% | < 50% | < 50% | < 50%
CCOP(=O)(CCN1C/C(=C\c2ccc(N(C)C)cc2)C(=O)/C(=C/c2ccc(N(C)C)cc2)C1)OCC | – | – | – | – | < 50% | < 50% | < 50% | < 50%
CCOP(=O)(CCN1C/C(=C\c2ccc([N+](=O)[O-])cc2)C(=O)/C(=C/c2ccc([N+](=O)[O-])cc2)C1)OCC | 1320 nM | 5.05 µM | 1000 nM | 2010 nM | – | – | – | –
CCOP(=O)(CCCN1C/C(=C\c2ccc([N+](=O)[O-])cc2)C(=O)/C(=C/c2ccc([N+](=O)[O-])cc2)C1)OCC | 710 nM | 5.62 µM | 7120 nM | 900 nM | – | – | – | –
CCOP(=O)(CN1C/C(=C\c2ccc(N(C)C)cc2)C(=O)/C(=C/c2ccc(N(C)C)cc2)C1)OCC | 30000 nM | – | – | – | < 50% | < 50% | < 50% | –
CCOP(=O)(CN1C/C(=C\c2ccc(F)cc2)C(=O)/C(=C/c2ccc(F)cc2)C1)OCC | 3000 nM | 10.2 µM | 8050 nM | 2100 nM | – | – | – | –
CCOP(=O)(CN1C/C(=C\c2ccc([N+](=O)[O-])cc2)C(=O)/C(=C/c2ccc([N+](=O)[O-])cc2)C1)OCC | 1400 nM | 5.03 µM | 1000 nM | 1520 nM | – | – | – | –
CCOP(=O)(CCCN1C/C(=C\c2ccc(F)cc2)C(=O)/C(=C/c2ccc(F)cc2)C1)OCC | 1820 nM | 8.5 µM | 9070 nM | 2800 nM | – | – | – | –
CCOP(=O)(CCN1C/C(=C\c2ccc(F)cc2)C(=O)/C(=C/c2ccc(F)cc2)C1)OCC | 4010 nM | 10 µM | 1020 nM | 1640 nM | – | – | – | –
CCOP(=O)(CCCCN1C/C(=C\c2ccc([N+](=O)[O-])cc2)C(=O)/C(=C/c2ccc([N+](=O)[O-])cc2)C1)OCC | 1200 nM | 1.01 µM | 3000 nM | 4100 nM | – | – | – | –
N[C@@H](Cc1ccc(N(CCCl)CCCl)cc1)C(=O)O [MELPHALAN] | 70000 nM | 20 µM | 50000 nM | 60000 nM | – | – | – | –
